According to ChEMBL document CHEMBL5042555, “Development of Myostatin Inhibitory d-Peptides to Enhance the Potency, Increasing Skeletal Muscle Mass in Mice” (ACS Med Chem Lett, 2022):
Calls of active or inactive are those of the source. The calls are words filed in the database; no cut-off is given here. Non-standard residues stand in square brackets, D forms with d. Residues, ends and D or L forms follow the SMILES beside them. Chg = N[C@H](C(=O)O)C1CCCCC1

Key:
[1] = biological target: T1, Growth/differentiation factor 8 (Homo sapiens, UniProt O14793); test: Inhibition of myostatin (unknown origin) expressed in HEK293 cells transfected with Smad2/3 responsive reporter plasmid incubated for 4 hrs by dual luciferase reporter gene based assay; type: cell-based
T1 sequence (O14793 whole entry): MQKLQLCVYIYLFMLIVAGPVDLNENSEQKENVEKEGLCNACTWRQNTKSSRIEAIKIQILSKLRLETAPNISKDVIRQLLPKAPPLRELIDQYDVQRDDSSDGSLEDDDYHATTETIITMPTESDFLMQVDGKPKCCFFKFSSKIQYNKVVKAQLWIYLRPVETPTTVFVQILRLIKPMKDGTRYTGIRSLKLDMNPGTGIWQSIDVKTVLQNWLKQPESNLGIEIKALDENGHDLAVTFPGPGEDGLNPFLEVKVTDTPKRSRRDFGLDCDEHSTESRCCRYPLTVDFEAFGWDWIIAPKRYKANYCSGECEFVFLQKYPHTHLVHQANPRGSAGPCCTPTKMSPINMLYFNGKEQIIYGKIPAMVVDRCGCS

[2] = system: Mus musculus; test: In vivo inhibition of myostatin in C57BL/6J mouse assessed as increase in weight of tibialis anterior muscles normalized with body weight at 0.75 mM, IM administered for 28 days; type: functional; details: time 28.0 day
Summary of the method: (§1)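 Wild-type male C57BL/6J mice, 8 weeks old. Single intramuscular injection at day 0: peptide (30 nmol; 0.75 mM in saline, 40 μL) into left tibialis anterior, saline (40 μL) into right TA. TA muscles collected and weighed at day 28, weight normalized to body weight. Increase expressed relative to saline-injected TA (=100%). Mean ± SD, N = 4–5 mice.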

[3] = In vivo inhibition of myostatin in C57BL/6J mouse assessed as increase in weight of tibialis anterior muscles at 0.75 mM, IM administered for 28 days relative to control; type: functional; set-up: scale not given: the % may be the effect or the level left; details: time 28 day; summary of the method: as §1
[4] = biological target: Transforming growth factor beta-1 proprotein (Homo sapiens, UniProt P01137); test: Inhibition of TGF beta 1 (unknown origin) expressed in HEK293 cells transfected with Smad2/3 responsive reporter plasmid incubated for 4 hrs by dual luciferase reporter gene assay; type: cell-based
Transforming growth factor beta-1 proprotein, sequence (P01137 279-390 limits assumed): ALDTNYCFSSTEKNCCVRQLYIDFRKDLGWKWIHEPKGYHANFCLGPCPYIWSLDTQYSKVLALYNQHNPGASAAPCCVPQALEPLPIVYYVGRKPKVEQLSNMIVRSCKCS
Summary of the method: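 HEK293 cells co-transfected with Smad-responsive firefly luciferase reporter (pGL4.48[luc2P/SBE/Hygro]) and Renilla control (pGL4.74[hRluc/TK]). Cells starved 8 h in serum-free DMEM, then exposed 4 h to TGF-β1 at 2.5 ng/mL (0.1 nM) with or without peptide (0.025–18 or 0.074–54 μM). SB431542 at 5 μM as positive control. Triplicate means ± SD. IC50 from sigmoidal curve fitting.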

[5] = Inhibition of GDF-11 (unknown origin) expressed in HEK293 cells transfected with Smad2/3 responsive reporter plasmid incubated for 4 hrs by dual luciferase reporter gene based assay; details: Homo sapiens, HEK293, 4 h
[6] = Inhibition of activin A (unknown origin) expressed in HEK293 cells transfected with Smad2/3 responsive reporter plasmid incubated for 4 hrs by dual luciferase reporter gene assay; details: Homo sapiens, HEK293, 4 h

Row | Structure (SMILES) | IC50 [1] | Activity [2] | Activity [3] | IC50 [4] | IC50 [5] | IC50 [6]
1 | CC[C@@H](C)[C@@H](NC(=O)[C@@H](CCCNC(=N)N)NC(=O)[C@@H](Cc1c[nH]c2ccccc12)NC(=O)[C@H](NC(=O)[C@@H](CCCCN)NC(=O)[C@H](NC(=O)[C@@H](CCCNC(=N)N)NC(=O)[C@H](NC(=O)[C@@H](Cc1c[nH]c2ccccc12)NC(=O)[C@@H](CCCNC(=N)N)NC(=O)[C@@H](CCCCN)NC(=O)[C@H](NC(=O)[C@@H](CCCNC(=N)N)NC(=O)[C@H](N)CC(C)C)C1CCCCC1)[C@H](C)CC)C1CCCCC1)[C@H](C)CC)C(=O)N[C@H](Cc1ccc(O)cc1)C(=O)N[C@H](Cc1c[nH]c2ccccc12)C(N)=O | 190 nM | Active | 133% | 1.6 µM | 630 nM | 890 nM
2 | CC[C@H](C)[C@H](NC(=O)[C@H](CCC(N)=O)NC(=O)[C@@H](NC(=O)[C@H](CCCCN)NC(=O)[C@@H](NC(=O)[C@@H](Cc1c[nH]c2ccccc12)NC(=O)[C@H](CCCNC(=N)N)NC(=O)[C@@H](NC(=O)[C@H](Cc1ccc(O)cc1)NC(=O)[C@@H](N)Cc1c[nH]c2ccccc12)[C@@H](C)CC)[C@@H](C)CC)C1CCCCC1)C(=O)N[C@@H](Cc1c[nH]c2ccccc12)C(=O)N[C@@H](CO)C(=O)N[C@@H](CCCCN)C(=O)N[C@H](C(=O)N[C@@H](CCCNC(=N)N)C(=O)N[C@@H](CC(C)C)C(N)=O)C1CCCCC1 (H-WYIR[dW]IK[Chg]QIWSK[Chg]RL-NH2) | 260 nM | Active | 109% | 6.7 µM | 1400 nM | 1400 nM
